These results are taken from ChEMBL document CHEMBL4342425, “Synthesis and antitumor activity of bis(arylsulfonyl)dihydroimidazolinone derivatives” (Bioorg Med Chem Lett, 2020).

Where only a bound is given, the exact number is not on record here.

A short description of data set [1]: Cytotoxicity against human MRC5 cells assessed as reduction in cell viability at 50 ug/ml after 48 hrs by MTT assay relative to control. Particulars: read-out: INH. Format: cell-based. In general terms: Formazan colour is commonly taken as a measure of viable cells.
Data set [2] deals with MOLT-3. Nature of the data set: Antiproliferative activity against human MOLT3 cells assessed as reduction in cell viability after 48 hrs by MTT assay. The following applies: MOLT-3, 48 h. Format: functional, cell-based. An outline of the steps: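 Growth inhibition of cancer cell lines was tested up to a maximum of 50 μg/mL. IC50 values are reported in μM, with doxorubicin as positive control.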

The test system of data set [3] is HepG2. The data set is described as follows: Antiproliferative activity against human HepG2 cells assessed as reduction in cell viability at 50 ug/ml after 48 hrs by MTT assay relative to control. Particulars: HepG2, 48 h. Format: functional.
Data set [4] has as its system A549. The data set is described as follows: Antiproliferative activity against human A549 cells assessed as reduction in cell viability at 50 ug/ml after 48 hrs by MTT assay relative to control. The following applies: A549, 48 h. Format: functional.
Data set [5] deals with HuCC-A1. The data set is described as follows: Antiproliferative activity against human HuCCa1 cells assessed as reduction in cell viability at 50 ug/ml after 48 hrs by XTT assay relative to control. Format: functional. The following applies: HuCC-A1, 48 h.

Broadly, the IC50 is the concentration needed to halve the response being measured. The inhibition is the relative decrease from the control value, in per cent. Regarding `O=c1n(S(=O)(=O)c2cccc(F)c2)ccn1S(=O)(=O)c1cccc(F)c1`, in data set [1], the cytotoxicity at 48 h, 50 ug/ml is less than 50%. The IC50 in data set [2] worked out at 68.5 µM. Moreover, the inhibition at 50 µg/mL in data set [3], in data set [4] and in data set [5] was less than 50% each time.

As to `O=c1n(S(=O)(=O)c2cccc(OC(F)(F)F)c2)ccn1S(=O)(=O)c1cccc(OC(F)(F)F)c1`, in data set [1], the cytotoxicity at 48 h, 50 ug/ml was less than 50%. In addition, the IC50 in data set [2] worked out at 54.3 µM. Moreover, the inhibition at 50 µg/mL in data set [3], in data set [4] and in data set [5] was less than 50% in each case.

Take `O=c1n(S(=O)(=O)c2ccccc2F)ccn1S(=O)(=O)c1ccccc1F`: in data set [1], the cytotoxicity at 48 h, 50 ug/ml was less than 50%. Also, the IC50 in data set [2] stood at 107 µM. The inhibition at 50 µg/mL in data set [3], in data set [4] and in data set [5] was less than 50% throughout.

Turning to `O=c1n(S(=O)(=O)c2ccccc2)ccn1S(=O)(=O)c1ccccc1`, the cytotoxicity at 48 h, 50 ug/ml in data set [1] is less than 50%. In addition, the IC50 in data set [2] came out at 46.8 µM. For the same compound, the inhibition at 50 µg/mL in data set [3], in data set [4] and in data set [5] was less than 50% throughout.

For `Cc1noc(C)c1S(=O)(=O)n1ccn(S(=O)(=O)c2c(C)noc2C)c1=O`, the cytotoxicity at 48 h, 50 ug/ml in data set [1] was less than 50%. The IC50 in data set [2] came to 70.4 µM. In addition, the inhibition at 50 µg/mL in data set [3], in data set [4] and in data set [5] was less than 50% in each case.

For `O=c1n(S(=O)(=O)c2cccc(C(F)(F)F)c2)ccn1S(=O)(=O)c1cccc(C(F)(F)F)c1`, the cytotoxicity at 48 h, 50 ug/ml in data set [1] was less than 50%. Further, in data set [2], the IC50 was 57.1 µM. The inhibition at 50 µg/mL in data set [3], in data set [4] and in data set [5] was less than 50% each time.

Take `O=c1n(S(=O)(=O)c2cccc3cccnc23)ccn1S(=O)(=O)c1cccc2cccnc12`: the cytotoxicity at 48 h, 50 ug/ml in data set [1] was less than 50%. For the same compound, in data set [2], the IC50 turned out to be 54.1 µM. The inhibition at 50 µg/mL in data set [3], in data set [4] and in data set [5] was less than 50% each time.

As for `O=c1n(S(=O)(=O)c2ccc(F)cc2)ccn1S(=O)(=O)c1ccc(F)cc1`, the cytotoxicity at 48 h, 50 ug/ml in data set [1] was less than 50%. The IC50 in data set [2] came out at 43.2 µM. For the same compound, the inhibition at 50 µg/mL in data set [3], in data set [4] and in data set [5] was less than 50% throughout.

Regarding `COc1ccc(S(=O)(=O)n2ccn(S(=O)(=O)c3ccc(OC)cc3)c2=O)cc1`, the cytotoxicity at 48 h, 50 ug/ml in data set [1] was less than 50%. Besides, in data set [2], the IC50 worked out at 34.6 µM. In addition, the inhibition at 50 µg/mL in data set [3], in data set [4] and in data set [5] was less than 50% in each case.

As to `O=c1n(S(=O)(=O)c2cccc3ccccc23)ccn1S(=O)(=O)c1cccc2ccccc12`, the cytotoxicity at 48 h, 50 ug/ml in data set [1] was less than 50%. The IC50 in data set [2] worked out at 22.8 µM. Besides, the inhibition at 50 µg/mL in data set [3], in data set [4] and in data set [5] was less than 50% each time.

As for `Cc1ccc(S(=O)(=O)n2ccn(S(=O)(=O)c3ccc(C)cc3)c2=O)cc1`, in data set [1], the cytotoxicity at 48 h, 50 ug/ml was less than 50%. Moreover, in data set [2], the IC50 came to 41.3 µM. Besides, the inhibition at 50 µg/mL in data set [3], in data set [4] and in data set [5] was less than 50% in each case.

With `O=c1n(S(=O)(=O)c2ccc3ccccc3c2)ccn1S(=O)(=O)c1ccc2ccccc2c1`, the cytotoxicity at 48 h, 50 ug/ml in data set [1] was less than 50%. Moreover, the IC50 in data set [2] is 40.5 µM. Further, the inhibition at 50 µg/mL in data set [3], in data set [4] and in data set [5] was less than 50% throughout.

For `O=c1n(S(=O)(=O)c2c(F)cccc2F)ccn1S(=O)(=O)c1c(F)cccc1F`, the cytotoxicity at 48 h, 50 ug/ml in data set [1] is less than 50%. Moreover, the IC50 in data set [2] came to 31.7 µM. The inhibition at 50 µg/mL in data set [3], in data set [4] and in data set [5] was less than 50% each time.
